{"source": "ChEMBL document CHEMBL3259666", "about": "“Discovery of a neuroprotective chemical, (S)-N-(3-(3,6-dibromo-9H-carbazol-9-yl)-2-fluoropropyl)-6-methoxypyridin-2-amine [(-)-P7C3-S243], with improved druglike properties” (J Med Chem, 2014)", "key": {"Mus musculus [1]": {"system": "Mus musculus", "test": "Toxicity in C57Bl/6 mouse assessed as effect on weight up to 10 mg/kg/day, ip bid administered for 21 days", "format": "organism-based", "set-up": "route intraperitoneal", "conditions": "in vivo, 504 h"}, "Mus musculus [2]": {"system": "Mus musculus", "test": "Toxicity in C57Bl/6 mouse assessed as effect on behavior up to 10 mg/kg/day, ip bid administered for 21 days", "format": "organism-based", "set-up": "route intraperitoneal", "conditions": "in vivo, 504 h"}, "Mus musculus [3]": {"system": "Mus musculus", "test": "Toxicity in C57Bl/6 mouse assessed as effect on appearance up to 10 mg/kg/day, ip bid administered for 21 days", "format": "organism-based", "set-up": "route intraperitoneal", "conditions": "in vivo, 504 h"}, "Mus musculus [4]": {"system": "Mus musculus", "test": "Neuroprotective activity in wild type C57BL/J6 mouse assessed as survival of newborn hippocampal neurons at 10 uM, icv administered for 7 days by BrdU staining-based microscopy relative to vehicle-treated control", "format": "functional, organism-based", "in_short": "(§1)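 Adult (12-week) wild-type C57BL/J6 mice. Compound infused ICV into the left lateral ventricle by osmotic minipump at 0.5 μL/h for 7 days, with BrdU 50 mg/kg/day IP for 6 days. Perfused 24 h after the last BrdU dose. BrdU antigen unmasked (formamide/SSC at 65 °C, then 2 M HCl); anti-BrdU staining. BrdU+ cells in the contralateral dentate gyrus SGZ counted in every fifth 40 μm section and normalised to dentate gyrus volume.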"}, "Mus musculus [5]": {"system": "Mus musculus", "test": "Neuroprotective activity in wild type C57BL/J6 mouse assessed as survival of newborn hippocampal neurons at 10 uM, icv administered for 7 days by BrdU staining-based immunohistochemical analysis relative to vehicle-treated control", "format": "functional, organism-based", "in_short": "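Adult (12 week old) C57BL/J6 mice, environmentally deprived; compound infused via osmotic minipump into left lateral ventricle at 0.5 μL/h for 7 days. BrdU IP 50 mg kg–1 day–1 for 6 days during infusion; perfusion 24 h after last BrdU. BrdU+ cells in SGZ/dentate gyrus of contralateral hemisphere counted in every fifth 40 μm section, normalized to dentate gyrus volume; mean ± SEM.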"}, "Mus musculus [6]": {"system": "Mus musculus", "test": "Neuroprotective activity in wild type C57BL/J6 mouse assessed as survival of newborn hippocampal neurons at 1 to 10 mg/kg/day, ip bid administered for 7 days by BrdU staining-based immunohistochemical analysis relative to vehicle-treated control", "format": "functional, organism-based", "in_short": "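Adult (12-week) wild-type C57BL/J6 mice. Compound given IP twice daily for 7 days, with BrdU 50 mg/kg/day IP. Perfused with 4% paraformaldehyde 24 h after the last BrdU dose. Anti-BrdU immunostaining after formamide/HCl unmasking. BrdU+ cells in the dentate gyrus SGZ counted in every fifth 40 μm section and normalised to dentate gyrus volume; mean ± SEM.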"}, "Mus musculus [7]": {"system": "Mus musculus", "test": "Neuroprotective activity in wild type C57BL/J6 mouse assessed as survival of newborn hippocampal neurons at 0.1 to 10 uM, icv administered for 7 days by BrdU staining-based microscopy relative to vehicle-treated control", "format": "functional, organism-based", "in_short": "as §1"}, "Mus musculus [8]": {"system": "Mus musculus", "test": "Neuroprotective activity in substantia nigra of C57Bl/6 mouse neurogenesis model assessed as protection from MPTP-induced cell death in mature neurons at 1 mg/kg/day, ip bid administered for 21 days by immunohistochemical analysis relative to vehicle-treated control", "format": "functional, organism-based", "in_short": "(§2)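 MPTP model in adult male C57Bl/6 mice, individually housed 1 week. MPTP free base 30 mg/kg/day IP for 5 days. From day 6 (24 h after the last MPTP dose), compound or vehicle given IP twice daily for 21 days. Mice were then perfused with 4% paraformaldehyde. SNc sectioned at 30 μm intervals and every fourth section stained for TH (DAB, hematoxylin counterstain). TH+ cells counted blinded; mean ± SEM, compared with vehicle + MPTP.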"}, "Mus musculus [9]": {"system": "Mus musculus", "test": "Neuroprotective activity in substantia nigra of C57Bl/6 mouse neurogenesis model assessed as protection from MPTP-induced cell death in mature neurons at 10 mg/kg/day, ip bid administered for 21 days by immunohistochemical analysis relative to vehicle-treated control", "format": "functional", "conditions": "route intraperitoneal", "in_short": "as §2"}, "Hepatocyte": {"system": "Hepatocyte", "test": "Half life in mouse hepatocytes", "format": "ADME, cell-based"}, "Liver": {"system": "Liver", "test": "Half life in mouse liver microsomes", "format": "ADME"}, "Liver microsome [10]": {"system": "Liver microsome", "test": "Half life in rat liver microsomes", "format": "ADME"}, "Liver microsome [11]": {"system": "Liver microsome", "test": "Half life in dog liver microsomes", "format": "ADME, Canis lupus familiaris"}, "[12]": {"test": "Half life in monkey liver microsomes", "format": "ADME, Macaca mulatta", "conditions": "rhesus monkey"}, "Liver microsome [13]": {"system": "Liver microsome", "test": "Half life in human liver microsomes", "format": "ADME"}, "Brain [14]": {"system": "Brain", "test": "AUC in mouse brain at 10 mg/kg, iv by HPLC/MS/MS analysis", "format": "ADME, organism-based", "set-up": "dose 10 mg/kg, route intravenous", "conditions": "in vivo", "in_short": "(§3)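 Mouse PK. Compound formulated in 5% DMSO/10% cremophor EL/85% D5W (pH 7.2) and given IV, IP or by oral gavage. Mice killed at varying times with CO2. Citrated plasma and PBS brain homogenate (3-fold volume) were protein-precipitated with acetonitrile containing 0.15% formic acid and analysed by HPLC/MS/MS against spiked blank standards. Noncompartmental analysis was used, with F = (AUCoral/AUCIV)×(DoseIV/Doseoral)×100%. Values are mean ± SEM.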"}, "Brain [15]": {"system": "Brain", "test": "AUC in mouse brain at 10 mg/kg, ip by HPLC/MS/MS analysis", "format": "ADME, organism-based", "set-up": "dose 10 mg/kg, route intraperitoneal", "conditions": "in vivo", "in_short": "as §3"}, "Brain [16]": {"system": "Brain", "test": "AUC in mouse brain at 20 mg/kg, ip by HPLC/MS/MS analysis", "format": "ADME, organism-based", "set-up": "dose 20 mg/kg, route intraperitoneal", "conditions": "in vivo", "in_short": "as §3"}, "Brain [17]": {"system": "Brain", "test": "AUC in mouse brain at 20 mg/kg, po by HPLC/MS/MS analysis", "format": "ADME, organism-based", "set-up": "dose 20 mg/kg, route oral", "conditions": "in vivo", "in_short": "as §3"}, "Brain [18]": {"system": "Brain", "test": "Bioavailability in mouse brain at 10 mg/kg, ip by HPLC/MS/MS analysis", "format": "ADME, organism-based", "conditions": "in vivo", "in_short": "as §3"}, "Brain [19]": {"system": "Brain", "test": "Bioavailability in mouse brain at 20 mg/kg, ip by HPLC/MS/MS analysis", "format": "ADME, organism-based", "conditions": "in vivo", "in_short": "as §3"}, "Brain [20]": {"system": "Brain", "test": "Bioavailability in mouse brain at 20 mg/kg, po by HPLC/MS/MS analysis", "format": "ADME, organism-based", "conditions": "in vivo", "in_short": "as §3"}, "Plasma [21]": {"system": "Plasma", "test": "Bioavailability in mouse plasma at 10 mg/kg, ip by HPLC/MS/MS analysis", "format": "ADME, organism-based", "conditions": "in vivo", "in_short": "as §3"}, "Plasma [22]": {"system": "Plasma", "test": "Bioavailability in mouse plasma at 20 mg/kg, ip by HPLC/MS/MS analysis", "format": "ADME, organism-based", "conditions": "in vivo", "in_short": "as §3"}, "Plasma [23]": {"system": "Plasma", "test": "Bioavailability in mouse plasma at 20 mg/kg, po by HPLC/MS/MS analysis", "format": "ADME, organism-based", "conditions": "in vivo", "in_short": "as §3"}, "[24]": {"test": "Half life in mouse at 10 mg/kg, iv by HPLC/MS/MS analysis", "format": "ADME, organism-based", "set-up": "dose 10 mg/kg, route intravenous", "conditions": "in vivo", "in_short": "as §3"}, "[25]": {"test": "Half life in mouse at 10 mg/kg, ip by HPLC/MS/MS analysis", "format": "ADME, organism-based", "set-up": "dose 10 mg/kg, route intraperitoneal", "conditions": "in vivo", "in_short": "as §3"}, "[26]": {"test": "Half life in mouse at 20 mg/kg, ip by HPLC/MS/MS analysis", "format": "ADME, organism-based", "set-up": "dose 20 mg/kg, route intraperitoneal", "conditions": "in vivo", "in_short": "as §3"}, "[27]": {"test": "Half life in mouse at 20 mg/kg, po by HPLC/MS/MS analysis", "format": "ADME, organism-based", "set-up": "dose 20 mg/kg, route oral", "conditions": "in vivo", "in_short": "as §3"}}, "note": "Active and inactive are the calls of the source. The calls are words filed in the database; no cut-off is given here.", "data": [{"smiles": "COc1cccc(NCC(F)Cn2c3ccc(Br)cc3c3cc(Br)ccc32)n1", "note": "(racemic)", "values": [{"measurement": "Activity", "setting": "Mus musculus [1]", "value": "Non-toxic"}, {"measurement": "Activity", "setting": "Mus musculus [2]", "value": "Non-toxic"}, {"measurement": "Activity", "setting": "Mus musculus [3]", "value": "Non-toxic"}, {"measurement": "Activity", "setting": "Mus musculus [4]", "value": "Active"}, {"measurement": "Activity", "setting": "Mus musculus [5]", "value": "Active"}, {"measurement": "Activity", "setting": "Mus musculus [6]", "value": "Active"}, {"measurement": "Activity", "setting": "Mus musculus [7]", "value": "Active"}, {"measurement": "Activity", "setting": "Mus musculus [8]", "value": "Active"}, {"measurement": "Activity", "setting": "Mus musculus [9]", "value": 85, "unit": "%"}, {"measurement": "t1/2", "setting": "Hepatocyte", "value": "> 4", "unit": "h"}, {"measurement": "t1/2", "setting": "Liver", "value": 0.817, "unit": "h"}, {"measurement": "t1/2", "setting": "Liver microsome [10]", "value": "> 4", "unit": "h"}, {"measurement": "t1/2", "setting": "Liver microsome [11]", "value": 0.75, "unit": "h"}, {"measurement": "t1/2", "setting": "[12]", "value": 1.35, "unit": "h"}, {"measurement": "t1/2", "setting": "Liver microsome [13]", "value": 1.95, "unit": "h"}, {"measurement": "AUC", "setting": "Brain [14]", "value": 671, "unit": "µg·min/g"}, {"measurement": "AUC", "setting": "Brain [15]", "value": 189, "unit": "µg·min/g"}, {"measurement": "AUC", "setting": "Brain [16]", "value": 319, "unit": "µg·min/g"}, {"measurement": "AUC", "setting": "Brain [17]", "value": 388, "unit": "µg·min/g"}, {"measurement": "F", "setting": "Brain [18]", "value": 28, "unit": "%"}, {"measurement": "F", "setting": "Brain [19]", "value": 48, "unit": "%"}, {"measurement": "F", "setting": "Brain [20]", "value": 29, "unit": "%"}, {"measurement": "F", "setting": "Plasma [21]", "value": 66, "unit": "%"}, {"measurement": "F", "setting": "Plasma [22]", "value": 90, "unit": "%"}, {"measurement": "F", "setting": "Plasma [23]", "value": 38, "unit": "%"}, {"measurement": "half-life", "setting": "[24]", "value": 7.4, "unit": "h"}, {"measurement": "half-life", "setting": "[25]", "value": "> 24", "unit": "h"}, {"measurement": "half-life", "setting": "[26]", "value": 15, "unit": "h"}, {"measurement": "half-life", "setting": "[27]", "value": 9.6, "unit": "h"}]}]}
